Active and inactive are the calls of the source. The rule behind the calls is not given here.
Key:
[1] = target: Replicase polyprotein 1ab (Severe acute respiratory syndrome coronavirus 2) (UniProt P0DTD1); experiment: Inhibition of SARS-CoV-2 MPro at 5 uM using MCAAVLQSGFR-Lys(Dnp)-Lys-NH2 as substrate incubated for 10 mins by FRET assay
How it was run: (§1)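 3CLpro FRET assay at 5 μM compound, run as the standard protocol (10 min 37 °C preincubation, ex 320/em 405 nm kinetic read). The assay buffer either contained 4 mM DL-dithiothreitol or had none added. Ebselen served as the control.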

[2] = target: Replicase polyprotein 1ab (Severe acute respiratory syndrome coronavirus 2) (UniProt P0DTD1); experiment: Inhibition of SARS-CoV-2 MPro at 5 uM using MCAAVLQSGFR-Lys(Dnp)-Lys-NH2 as substrate in presence of DTT incubated for 10 mins by FRET assay; how it was run: as §1
[3] = target: Replicase polyprotein 1ab (Severe acute respiratory syndrome coronavirus 2) (UniProt P0DTD1); experiment: Inhibition of SARS-CoV-2 MPro at 1 uM using MCAAVLQSGFR-Lys(Dnp)-Lys-NH2 as substrate incubated for 10 mins by FRET assay relative to control
Vero C1008 = experiment: Cytotoxicity against African green monkey Vero E6 assessed as inhibition of cell growth at 20 uM incubated for 26 hrs; format: toxicity, cell-based; details: chlorocebus sabaeus, vero c1008, 26 h
[4] = target: Replicase polyprotein 1ab (Severe acute respiratory syndrome coronavirus 2, UniProt P0DTD1); experiment: Inhibition of SARS-CoV-2 MPro using MCAAVLQSGFR-Lys(Dnp)-Lys-NH2 as substrate incubated for 10 mins by FRET assay
How it was run: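 Same 3CLpro FRET protocol (enzyme working 1.5 μM, substrate 500 μM, Tris/NaCl/glycerol buffer pH 7.3, 10 min 37 °C preincubation, ex 320/em 405 nm kinetic read for 10 min). Compounds were tested at 0.1, 0.5, 1 and 5 μM from 5 mM DMSO stocks. IC50 is the average of three independent experiments.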

[5] = Cytotoxicity against African green monkey Vero E6 assessed as inhibition of cell growth incubated for 26 hrs; format: toxicity, cell-based; details: chlorocebus sabaeus, Vero E6 cells (Vero C1008)
How it was run: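 Vero E6 cells were seeded at 1.7 × 10^4/well in DMEM high glucose/10% FBS and grown 24 h at 37 °C, 5% CO2. Compound was then added in DMEM/5% FBS, final 1% DMSO, for 26 h. Viability was read with the CellTiter 96 aqueous nonradioactive proliferation assay. Values are averages of three or more replicate assays.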

Compound | inhibition [1] | inhibition [2] | inhibition [3] | Activity (Vero C1008) | IC50 [4] | CC50 at 26 h [5]
O=c1c2ccccc2[se]n1-c1ccccc1 | Active | inactive | – | – | – | –
NC(=O)c1ccc2c(c1)C(=O)C(=O)N2Cc1cn(Cc2ccc(S(N)(=O)=O)cc2)nn1 | – | – | 73.3% | Not Active | 1120 nM | > 20000 nM
NC(=O)c1ccc2c(c1)C(=O)C(=O)N2Cc1cn(Cc2cccc(Cl)c2)nn1 | Active | Active | 76.4% | Not Active | 440 nM | > 20000 nM
NC(=O)c1ccc2c(c1)C(=O)C(=O)N2Cc1ccc2ccccc2c1 | Active | Active | 87.3% | Not Active | 300 nM | < 2200 nM
NC(=O)c1ccc2c(c1)C(=O)C(=O)N2Cc1cn(Cc2ccc(C(F)(F)F)cc2F)nn1 | – | – | 78.1% | Not Active | 530 nM | > 20000 nM
